Legend:
[1] = comparison CNS drug; no reference given; cited from earlier work
MC65 cells [2] = details: cited from earlier work
MC65 cells [3] = assay: Cellular ROS assay with CM-H2DCFDA in MC65 cells; assay type: cell-based; details: CM-H2DCFDA fluorescence, TC- condition, n = 7-8
In short: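 MC65 cells kept in 1 μg/mL tetracycline were washed extensively and plated at 2.5×10^4 cells/well in serum-free, phenol-red-free Opti-MEM without tetracycline. For ROS, cells were PBS-washed, loaded with CM-H2DCFDA and incubated 40 min. Random fluorescence photomicrographs were taken per condition, and intensity was quantified by image analysis, blinded to investigator.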

SMILES | Log Doct [1] | MC65 cell death (MC65 cells [2]) | ROS production of MC65 cells (MC65 cells [3])
CN(C)CCC(c1ccc(Cl)cc1)c1ccccn1 (stereo not drawn) [chlorpheniramine] | 1.25 | – | –
Cc1c(C)c2c(c(C)c1O)CC[C@@](C)(CCC[C@H](C)CCC[C@H](C)CCCC(C)C)O2 [α-tocopherol] | – | blocked | reduced

— PMC5438482 (Journal of Alzheimer's Disease, 2017)
